ChEMBL document CHEMBL5550195, “Synthesis and in vitro evaluation of novel amino-phenylmethylene-imidazolone 5-HT2A receptor antagonists” (RSC Med Chem, 2024)
pIC50, pKi: −log10 of the molar value. Calls of active or inactive are those of the source. No cut-off for these calls is given here.

Experiments:
[1] = biological target: T1, 5-hydroxytryptamine receptor 2A (Homo sapiens, UniProt P28223); assay: Displacement of [3H] Ketanserin from 5HT2A receptor (unknown origin) incubated for 0.5 hrs by microbeta2 plate reader assay
In short: (§1)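 Filtration binding on 5-HT2A membranes. Serially diluted compound, with ketanserin as reference, was mixed with membrane and [3H]ketanserin, with separate nonspecific-binding wells, and shaken at 300 rpm. Mixtures were filtered through PEI-soaked GF filter plates and washed 4× with cold buffer. Filters were dried 1 h at 50 °C and bound 3H was counted by scintillation. IC50 came from dose-response fits and Ki was also reported; the top dose was 10000 nM.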

[2] = biological target: T1, 5-hydroxytryptamine receptor 2A; assay: Displacement of [3H] Ketanserin from 5HT2A receptor (unknown origin) at 10 uM incubated for 0.5 hrs by microbeta2 plate reader assay relative to control; conditions: for inhibition: filed as antagonist; in short: as §1
[3] = biological target: T1, 5-hydroxytryptamine receptor 2A; assay: Agonist activity at 5-HT2A receptor (unknown origin) assessed as IP1 accumulation at 0.0004 to 10 uM incubated for 1 hr by HTRF method; assay type: functional; conditions: dose 0.0004-10 µM
In short: (§2)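 IP-One HTRF immunoassay for 5-HT2A Gαq signalling. Cells were seeded at 7,500 per well and given varying doses of compound. The agonist-mode reference was serotonin and the antagonist-mode reference was methiothepin. Incubation was 1 h at 37 °C, then lysis with d2-labelled IP1 and terbium cryptate anti-IP1 antibody for 1 h at room temperature. Fluorescence was read at 615/665 nm. IP1 was quantified against a 9-point standard curve, 4-fold from 7,700 nM, run in duplicate. Values came from log(inhibitor) vs response, variable-slope fit.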

[4] = biological target: T1, 5-hydroxytryptamine receptor 2A; assay: Antagonist activity at 5-HT2A receptor (unknown origin) assessed as inhibition of 5-HT stimulated IP1 production incubated for 1 hr by HTRF method; assay type: functional; in short: as §2
[5] = biological target: T1, 5-hydroxytryptamine receptor 2A; assay: Antagonist activity at 5-HT2A receptor (unknown origin) assessed as inhibition of 5-HT stimulated IP1 production at 10 uM incubated for 1 hr by HTRF method relative to control; assay type: functional; parameters: scale not given: the % may be the effect or the level left; conditions: filed as antagonist; in short: as §2
[6] = Kinetic solubility of compound in PBS at pH 7.4 incubated for 2 hrs in shaker by LC-MS/MS analysis; assay type: physicochemical; conditions: read-out: Kinetic_solubility
In short: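 Compound from 10 mM DMSO stock was added in duplicate to pH 7.4 PBS, 30 µL into 970 µL, and stirred/shaken at 1100 rpm for 2 h at room temperature. The mixture was vacuum filtered and the filtrate diluted in methanol/DMSO. Quantification was by LC-MS/MS (positive ESI, MRM) against 3 µM standards, with progesterone as positive control. The assay upper limit was 300 µM.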

T1 sequence (P28223 whole entry): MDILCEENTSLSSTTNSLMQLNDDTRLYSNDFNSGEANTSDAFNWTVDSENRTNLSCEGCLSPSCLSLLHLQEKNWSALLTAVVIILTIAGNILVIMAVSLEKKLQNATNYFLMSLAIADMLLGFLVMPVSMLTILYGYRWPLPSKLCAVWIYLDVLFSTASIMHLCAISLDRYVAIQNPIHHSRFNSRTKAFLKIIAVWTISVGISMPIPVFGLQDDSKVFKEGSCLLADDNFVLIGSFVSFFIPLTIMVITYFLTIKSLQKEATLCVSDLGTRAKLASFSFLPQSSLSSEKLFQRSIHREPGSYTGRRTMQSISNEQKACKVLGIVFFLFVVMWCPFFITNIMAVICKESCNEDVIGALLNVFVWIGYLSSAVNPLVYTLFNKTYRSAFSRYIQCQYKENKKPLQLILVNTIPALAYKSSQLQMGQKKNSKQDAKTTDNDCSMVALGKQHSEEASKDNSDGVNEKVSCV

SMILES	pKi [1]	inhibition [2]	Activity [3]	pIC50 [4]	Activity [5]	solubility kinetic at 2 h [6]	Activity [2]
COc1ccc(OC)c(/C=C2\N=C(N)NC2=O)c1.Cl	6.63	95%	inactive	6.05	93%	≥ 20 µM	
COc1cc(/C=C2\N=C(N)NC2=O)cc(OC)c1OC.Cl						≥ 20 µM	inactive
COc1cc(/C=C2\C(=O)N(C)C(=N)N2C)cc(OC)c1OC.Cl						≥ 20 µM	inactive

Now from value to molecule:

pKi [1]	inhibition [2]	Activity [3]	pIC50 [4]	Activity [5]	solubility kinetic at 2 h [6]	Activity [2]	SMILES
7.72	97%	inactive	7.24	100%	≥ 20 µM		COc1cc(/C=C2\N=C(N)NC2=O)c(OC)cc1Br.Cl
					≥ 20 µM	inactive	COc1cc(/C=C2\C(=O)N=C(N)N2C)cc(OC)c1OC.Cl
					≥ 20 µM		COc1cc(/C=C2\C(=O)N=C(N)N2C)c(OC)cc1Br.Cl
< 5.41					≥ 20 µM		COc1ccc(OC)c(/C=C2\C(=O)N=C(N)N2C)c1.Cl
